Source: ChEMBL document CHEMBL1140114, “Antitumor compounds based on a natural product consensus pharmacophore” (J Med Chem, 2008)
Active and inactive are the calls of the source. No cut-off for these calls is given here.

Tests used:
NIH3T3 = test: Cytotoxicity against mouse NIH3T3 cells upto 5 uM after 72 hrs by XTT colorimetric assay; type: cell-based; conditions: nih3t3, 72 h
Method in brief: (§1)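 Initial screen on a five-line panel (A549, COS-7, MCF-7, WiDr, NIH3T3). Compounds were tested at concentrations up to 5 µM. Read-out was percent inhibition of cell growth at the highest concentration, 5 µM.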

MCF7 [1] = test: Cytotoxicity against human MCF7 cells upto 5 uM after 72 hrs by XTT colorimetric assay; type: functional, cell-based; method in brief: as §1
WiDr [2] = test: Cytotoxicity against human WiDr cells upto 5 uM after 72 hrs by XTT colorimetric assay; type: functional, cell-based; method in brief: as §1
A549 [3] = test: Cytotoxicity against human A549 cells upto 5 uM after 72 hrs by XTT colorimetric assay; type: functional, cell-based; method in brief: as §1
[4] = Cytotoxicity against african green monkey COS7 cells upto 5 uM after 72 hrs by XTT colorimetric assay; type: cell-based; conditions: chlorocebus aethiops, cos-7, 72 h; method in brief: as §1
WiDr [5] = test: Cytotoxicity against human WiDr cells after 72 hrs by XTT colorimetric assay
OVCAR-3 = test: Cytotoxicity against human OVCAR-3 cells after 72 hrs by XTT colorimetric assay; type: functional, cell-based; conditions: OVCAR-3, 72 h
Method in brief: (§2)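 Seven-line tumour panel run with an XTT colorimetric cytotoxicity read-out; IC50 values estimated from the XTT data. Tissue origins: A549 lung carcinoma, MCF-7 breast cancer, OVCAR-3 ovarian cancer, PC-3 prostate cancer, WiDr colorectal cancer.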

A549 [6] = test: Cytotoxicity against human A549 cells after 72 hrs by XTT colorimetric assay; type: functional, cell-based; conditions: A549, 72 h; method in brief: as §2
PC-3 = test: Cytotoxicity against human PC3 cells after 72 hrs by XTT colorimetric assay; type: functional, cell-based; conditions: PC-3, 72 h; method in brief: as §2
MCF7 [7] = test: Cytotoxicity against human MCF7 cells after 72 hrs by XTT colorimetric assay; type: functional, cell-based; conditions: MCF7, 72 h; method in brief: as §2
JVM-2 = test: Cytotoxicity against human JVM2 cells after 72 hrs by XTT colorimetric assay; type: functional, cell-based; conditions: JVM-2, 72 h
Method in brief: (§3)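 Mantle cell lymphoma lines (JeKo-1, JVM-2), screened within a seven-line human tumour panel. Viability read out by XTT colorimetric cytotoxicity assay, with IC50 estimated from the resulting growth inhibition data.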

[8] = Cytotoxicity against human JeKo1 cells after 72 hrs by XTT colorimetric assay; type: functional, cell-based; conditions: JeKo-1, 72 h; method in brief: as §3
A549 [9] = test: Cytotoxicity against human A549 cells at 5 uM after 72 hrs by XTT colorimetric assay; type: functional; method in brief: as §1
MCF7 [10] = test: Cytotoxicity against human MCF7 cells at 5 uM after 72 hrs by XTT colorimetric assay; type: functional; method in brief: as §1

SMILES | IC50 (WiDr [5]) | IC50 (OVCAR-3) | IC50 (A549 [6]) | IC50 (PC-3) | IC50 (MCF7 [7]) | further results
CC(=O)O[C@@H](C)/C=C\C(=O)N[C@H]1CC[C@@H](CNC(=O)OC[C@@H]2C[C@]3(CO3)CC(C)(C)O2)CC1 |  |  |  |  |  | Activity (NIH3T3): Not Active; Activity (MCF7 [1]): inactive; Activity (WiDr [2]): inactive; Activity (A549 [3]): inactive; Activity [4]: Not Active
CC[C@H](O)[C@@H](C)[C@H]1O[C@@H]1C[C@H](C)/C=C/C=C(\C)[C@H]1OC(=O)C[C@H](O)CC[C@@](C)(O)[C@@H](OC(C)=O)CC[C@@H]1C [PLADIENOLIDE B] | 0.00086 µM | 0.0004 µM | 0.0014 µM | 0.0023 µM | 0.0004 µM | 
CC(=O)O[C@@H](C)/C=C\C(=O)N[C@H]1CC[C@@H](C/C=C(C)/C=C/[C@@H]2C[C@]3(CO3)CC(C)(C)O2)CC1 | 2.03 µM | 1.98 µM | 4.65 µM | 2.12 µM | 2.29 µM | IC50 (JVM-2): 0.13 µM; IC50 [8]: 0.1 µM
CC(=O)O[C@@H](C)/C=C\C(=O)N[C@@H]1C[C@H](C)[C@H](C/C=C(C)/C=C/[C@H]2O[C@](C)(O)C[C@@]3(CO3)[C@@H]2O)O[C@@H]1C |  |  | 0.0013 µM |  | 0.0018 µM | 
CC(=O)O[C@@H](C)/C=C\C(=O)N[C@H]1CC[C@@H](COC(=O)OC[C@@H]2C[C@]3(CO3)CC(C)(C)O2)CC1 |  |  |  |  |  | Activity (A549 [9]): 10%; Activity (MCF7 [10]): 10%
